NF-kB expr up: compounds increasing NF-kB expression in human neuronal cells; AID 1239; fold change at 12.5 µM; NF-kB reporter expression; active compounds read high; 1.6% of 190,000 active; in the data active = fold change above about 3.3
STAT3 inh: reduces IL-6 driven STAT3 reporter signal; 0.89% of 190,000 active; inhibition, % at 5.5 µM; U3A cells, IL-6 STAT3-luciferase reporter, luminescence; host cell line lacks STAT1;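 active = inhibition above the mean inhibition across all screened compounds plus 3 SD, cut at about 44% in these data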;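 note: 0% = DMSO only wells and 100% = 100 µM nifuroxazide control wells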
STAT1 activator: activators of IFN-gamma induced STAT1 signaling; NIH 3T3 STAT1-luciferase reporter, luminescence; 100% = IFN-gamma alone, no compound; activation (% of control), % at 5.5 µM; 2.6% of 200,000 active; AID 932;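 active = activation above the screen-wide mean activation plus 3 SD, cut at about 130% in these data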;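 note: raw ratio to IFN-gamma control signal so 100% means no change and 0% no light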
STAT3 act: activators of IL-6 induced STAT3 signaling. U3A cells, IL-6 STAT3-luciferase reporter, luminescence; 100% = signal with IL-6 EC80 alone. activation (% of control), % at 5.6 µM. 0.91% of 190,000 active. AID 871;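 active = activation above the screen-wide mean of compound activation plus 3 SD, cut at about 130% in these data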;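 note: 0% = background luminescence of wells with medium and substrate only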
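Material: STAT1-lacking human U3A cells, STAT3 luciferase reporter | Benchmarks: IL-6-only wells as 100% reference | Probe or stimulus: IL-6 (33 ng/mL) | Timing: Compound 1 h, then IL-6 6 h at 37 °C | Detection: Luminescence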
APP 5'UTR act: activates APP 5'UTR luciferase reporter; 1% of 190,000 active; SH-SY5Y APP 5'UTR luciferase reporter, luminescence; zero percent = DMSO vehicle wells; activation, % at 2 µM;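 active = activation above a set limit, based on mean plus 3 SD of controls, cut at about 140% in these data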
STAT1 inh: inhibitors of IFN-gamma induced STAT1 signaling; NIH 3T3 STAT1-luciferase reporter, luminescence; inhibition, % at 5.5 µM; 0.35% of 200,000 active;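 active = inhibition above a set limit, the mean inhibition across all tested compounds plus 3 SD, cut at about 34% in these data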;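 note: 0% = IFN-gamma with DMSO and 100% = IFN-gamma with 300 µM nifuroxazide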
Starred values were filed as active, the others as inactive; . = no result shown. Most compounds without a hit are left out; they make up all but 4.9% or so of the library.

SMILES	NF-kB expr up	STAT3 inh	STAT1 activator	STAT3 act	APP 5'UTR act	STAT1 inh
O=C(NC1=NCCS1)Nc1ccccc1	2.5	12	135*	93	53	-37
COc1ccc(N=Cc2nc(-c3ccccc3)oc2OC(=O)c2ccccc2)cc1	2	0	132*	104	102	-37
CN(C)c1ccc(/C=C(\Cl)c2nc3ccccc3s2)cc1	0.8	40	136*	68	118	-40
Cc1nc(-c2ccccc2)sc1-c1ccnn1C	6.4*	16	141*	89	141*	-46
CCc1ccc(NC(=O)c2cc(-c3ccc(OC)cc3)on2)cc1	1.1	4	101	96	9	-1
CCn1c(-c2ccc(F)cc2)cnc1SCC(=O)N1CCCCC1C (configuration not stated)	2.9	-27	132*	121	69	-35
CCCCc1ccc(-c2nc(-c3ccncc3)no2)cc1	7*	4	116	100	176*	-16
COc1ccc(-c2cc(C(=O)Nc3nc4c(C)cccc4s3)c3ccccc3n2)cc1OC	0.91	-42	92	134*	0	9
O=C(NNC(=O)c1ccccc1Br)c1ccc(Cl)cc1	1.6	1	108	103	1	-9
CN(C)c1ccc(/C=C/C(=O)c2ccccc2O)cc1	3.5*	21	115	86	137*	-16
S=C(Nc1ccc(Oc2ccc(NC(=S)NC3CCCCC3)cc2)cc1)NC1CCCCC1	1.1	2	94	97	-18	7
COc1ccc(N=Cc2nc(-c3ccco3)oc2O)cc1	2.4	2	136*	101	26	-39
COc1ccc(-c2cc(-c3nnc(COC(=O)c4ccncc4)o3)c3ccccc3n2)cc1OC	0.58	13	99	91	-6	1
O=C(NCc1ccc(-c2nc3ccccc3s2)cc1)c1ccc(Br)o1	1.7	8	137*	92	84	-41
NNc1ccc2c(C(F)(F)F)cc(C(F)(F)F)nc2n1	1.3	-4	97	105	7	3
COC(=O)c1ccccc1N1CCS(=O)(=O)CC1	0.97	6	108	101	4	-10
CCOC(=O)CNC(=O)c1ccc(OCC(F)(F)F)cc1	0.96	8	117	99	5	-20
COc1cc(/C=C/c2cc(C(F)(F)F)[nH]c(=O)n2)cc(OC)c1OC	1.3	17	56	87	13	46*
CC1N/C(=C\C(=O)c2ccccc2)N(O)C1(C)C (configuration not stated)	1.8	3	134*	101	91	-37
CC(=O)OC(C(=O)Nc1ccccc1C)C(OC(C)=O)C(OC(C)=O)C(OC(C)=O)C(=O)Nc1ccccc1C (configuration not stated)	.	3	105	100	-3	-6
Cc1nc(NC(=O)Nc2ccc(Cl)cc2)sc1C	1.9	18	143*	94	101	-48
O=C1C2=C(C(c3ccccc3)=NCCN2)C(c2cccc([N+](=O)[O-])c2)N1c1ccccc1 (configuration not stated)	.	9	100	97	-2	-2
CC1=NN(C(N)=S)C(=O)C1N=Nc1ccccc1 (configuration not stated)	1.7	5	130*	99	12	-34
Cc1cc(C)cc(-c2nnc(SCc3ccc(C(=O)O)cc3)o2)c1	1.2	8	97	98	18	3
O=C(COC(=O)Cn1cnc2ccccc2c1=O)Nc1cc(Cl)ccc1[N+](=O)[O-]	1.1	-5	90	106	1	11
SMILES	NF-kB expr up	STAT3 inh	STAT1 activator	STAT3 act	APP 5'UTR act	STAT1 inh
O=C(c1ccccc1)N1N=C(c2ccccc2)CC1c1ccccc1[N+](=O)[O-] (configuration not stated)	0.97	-8	92	108	-17	9
N/C(=N\OC(=O)c1ccc(Br)cc1)c1ccncc1	2.3	12	143*	92	78	-46
Cc1ccc(OC(=O)c2ccc(Br)o2)cc1	1.3	5	95	97	-3	6
CCN(CC)C(=O)c1ccc2c(c1[N+](=O)[O-])C(=O)c1ccccc1C2=O	1.5	-6	110	100	59	-11
O=C(Nc1sc2c(c1C(=O)O)CCCC2)c1cccs1	2	-5	122	107	68	-24
N#C/C(=C\c1ccccc1)c1ccccn1	1.9	8	130*	94	46	-32
CN(C)S(=O)(=O)Oc1ccc(C(=O)Nc2ccc([N+](=O)[O-])cc2)cc1	1.1	35	93	73	44	7
Oc1c(C(c2ccccn2)N2CCCCC2)cc(Cl)c2cccnc12 (configuration not stated)	4.9*	-32	107	127	14	-9
COc1ccc(NC(=O)N/C=C/c2ccc(Cl)cc2)cc1	1.1	15	118	91	16	-21
CC(On1c(-c2ccccc2)nc2ccc(Cl)cc21)C(=O)O (configuration not stated)	1.5	17	98	91	12	1
COc1ccc(Nc2nc(N)nc(CSC(=S)N3CCOCC3)n2)cc1	1.8	-10	142*	113	12	-49
COc1ccc2c(CSc3nc4nc(C)cc(C)n4n3)cc(=O)oc2c1	4.2*	-6	99	113	10	1
CCCc1cc(C(=O)Nc2ccc(F)cc2F)no1	1.9	7	130*	98	34	-33
Clc1ccc(-c2cc3ccccc3[nH]2)cc1	2.8	1	131*	108	50	-34
CN1C(CC(=O)c2ccccc2)CCCC1CC(O)c1ccccc1 (configuration not stated)	1.3	-1	103	101	3	-3
Cc1ccccc1Nc1nnc(SCC(=O)NC2CCCc3ccccc32)s1 (configuration not stated)	0.73	-13	144*	107	7	-48
COc1ccc(C(=O)NCC(=O)N/N=C/c2cccc(OC(=O)c3ccco3)c2)cc1OC	1	9	103	97	-6	-5
OC1CCC(NC(=S)Nc2ccc(SC(F)F)cc2)CC1 (configuration not stated)	0.87	-21	129*	119	46	-32
CC(C)N=C1NN=C(c2ccc(Cl)c(Cl)c2)CS1	8.6*	37	136*	74	172*	-41
O=C(Nc1nc(-c2ccc(Cl)cc2Cl)cs1)C1CCCO1 (configuration not stated)	1.4	5	102	94	-1	-3
COc1cccc(C(=O)Nc2nc3ccccc3[nH]2)c1	2.5	86*	60	29	150*	44*
COc1cccc(CC2(CO)CCN(CC3=CC[C@H]4C[C@@H]3C4(C)C)CC2)c1	1.2	-2	96	105	23	3
COc1ccc(C(=O)NN/C(C)=C/C(=O)C(F)(F)C(F)(F)C(F)(F)F)cc1	0.95	6	113	98	13	-15
CCCCSc1nsc(NC(C)=O)n1	3.2	10	127	100	142*	-30
Cn1c(SCC(=O)c2ccccc2)nnc1-c1ccc(O)cc1	2.2	-5	129*	110	68	-32
O=C(NC(=S)Nc1ccc(S(=O)(=O)NC2CCCCC2)cc1)c1cccs1	0.66	10	100	88	12	0
Cn1c2c(c(=O)n(C)c1=O)C1c3cc(Cl)ccc3OCC1CO2 (configuration not stated)	1.3	0	107	101	13	-8
Cc1cc(F)c(F)c(C(=O)N2CCC(C)CC2)c1Cl	1.2	0	101	102	-1	-3
c1ccc(-c2csc(Nc3cccnc3)n2)cc1	1.1	-54	136*	149*	53	-41
